# From ChEMBL document CHEMBL2062422, “Design, synthesis and biological evaluation of some novel thienopyrimidines and fused thienopyrimidines as anti-inflammatory agents” (Eur J Med Chem, 2012)
# Key:
# [1] = test system: Rattus norvegicus; assay: Ulcerogenic activity in albino rat assessed as hyperemia at 300 mg/kg/day administered as equal doses at 0 and 12 hrs for three consecutive days measured at 6 hrs post last dose; type: toxicity, organism-based; details: in vivo
# Outline: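 Male albino rats, 180–200 g, five per group, fasted 12 h with water ad libitum. Dosing was 300 mg/kg/day po, split into equal doses at 0 and 12 h, for 3 successive days. Controls received 1% gum acacia orally. Rats were killed with ether 6 h after the last dose. Stomachs were opened along the greater curvature, washed with cold saline and inspected under a 3X lens for hyperemia, hemorrhage, hemorrhagic erosion or ulcer.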
# [2] = test system: Rattus norvegicus; assay: Antiinflammatory activity in albino rat sub-acute inflammatory model assessed as inhibition of formalin-induced paw edema at 10 mg/kg, po administered 1 hr post challenge for 7 consecutive days measured at day 8 of challenge; type: functional; details: in the assay text read “1 hr prior to challenge” for “1 hr post challenge”
# [3] = test system: Rattus norvegicus; assay: Acute toxicity in albino rat at 0.1 to 0.3 g/kg/, po measured after 24 hrs; details: in vivo
# [4] = Ulcerogenic activity in po dosed albino rat measured after 24 hrs; type: toxicity, organism-based; details: in vivo
# Outline: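 Male albino rats (180–200 g), five per group, fasted 12 h with water ad libitum. Compounds given orally as two equal doses at 0 and 12 h on three successive days, 300 mg/kg per day. Control received 1% gum acacia po. Rats killed 6 h after the last dose. Stomachs opened along the greater curvature, washed with cold saline and inspected under 3X magnification for hyperemia, hemorrhage, erosion or ulcer.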
# [5] = test system: Rattus norvegicus; assay: Antiinflammatory activity in albino rat acute inflammatory model assessed as inhibition of formalin-induced paw edema at 10 mg/kg, po administered 1 hr prior to challenge measured after 2 hr
# [6] = test system: Rattus norvegicus; assay: Antiinflammatory activity in albino rat acute inflammatory model assessed as inhibition of formalin-induced paw edema at 10 mg/kg, po administered 1 hr prior to challenge measured after 4 hr
# [7] = test system: Rattus norvegicus; assay: Antiinflammatory activity in albino rat sub-acute inflammatory model assessed as inhibition of turpentine-induced granuloma pouch at 10 mg/kg, po administered 1 hr […] for 7 consecutive days measured at day 8 of challenge; type: functional
# [8] = test system: Rattus norvegicus; assay: Antiinflammatory activity in albino rat sub-acute inflammatory model assessed as inhibition of formalin-induced paw edema at 10 mg/kg, po administered 1 hr prior to challenge for 7 consecutive days measured at day 1 of challenge
# [9] = test system: Rattus norvegicus; assay: Antiinflammatory activity in albino rat acute inflammatory model assessed as inhibition of formalin-induced paw edema at 10 mg/kg, po administered 1 hr post challenge measured after 1 hr; type: functional; details: in the assay text read “administered 1 hr prior to challenge” for “administered 1 hr post challenge”
# Outline: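 Rats were randomised into groups of five. Dosing was 10 mg/kg po, given 1 h before 2% formalin (0.1 mL) was injected subplantar into the left hind paw under light ether anaesthesia. […] Values are mean ± S.E., N = 5 rats.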
# [10] = test system: Rattus norvegicus; assay: Antiinflammatory activity in albino rat acute inflammatory model assessed as inhibition of formalin-induced paw edema at 10 mg/kg, po administered 1 hr prior to challenge measured after 1 hr
# [11] = test system: Rattus norvegicus; assay: Antiinflammatory activity in albino rat sub-acute inflammatory model assessed as inhibition of formalin-induced paw edema at 10 mg/kg, po administered 1 hr prior to challenge for 7 consecutive days measured at day 8 of challenge
smiles,measurement,setting,value
Cc1c(C(N)=O)sc2c1c(=O)n(Cc1ccccc1)c1n[nH]c(=O)n21,Activity,[1],Non-toxic
same,inhibition in vivo at 10 mg/kg,[2],37%
same,Activity,[3],Non-toxic
same,LD50 at 24 h,[4],> 300 mg/kg
same,inhibition in vivo at 10 mg/kg,[5],61%
same,inhibition in vivo at 10 mg/kg,[6],49%
same,inhibition in vivo at 10 mg/kg,[7],38.5%
same,inhibition in vivo at 10 mg/kg,[8],43%
same,inhibition in vivo at 10 mg/kg,[9],75%
Cc1cc(C)n(-c2nc3sc(C(N)=O)c(C)c3c(=O)n2Cc2ccccc2)n1,inhibition in vivo at 10 mg/kg,[2],32%
same,inhibition in vivo at 10 mg/kg,[5],39%
same,inhibition in vivo at 10 mg/kg,[6],49%
same,inhibition in vivo at 10 mg/kg,[7],40.3%
same,inhibition in vivo at 10 mg/kg,[8],39%
same,inhibition in vivo at 10 mg/kg,[9],44%
Cc1c(C(N)=O)sc2c1c(=O)n(Cc1ccccc1)c1nnc(-c3ccc(Br)cc3)n21,inhibition in vivo at 10 mg/kg,[2],30%
same,inhibition in vivo at 10 mg/kg,[5],39%
same,inhibition in vivo at 10 mg/kg,[6],41%
same,inhibition in vivo at 10 mg/kg,[7],41.2%
same,inhibition in vivo at 10 mg/kg,[8],37%
same,inhibition in vivo at 10 mg/kg,[10],31%
CCOC(=O)CSc1nnc2n(Cc3ccccc3)c(=O)c3c(C)c(C(N)=O)sc3n12,Activity,[1],20%
same,inhibition in vivo at 10 mg/kg,[2],36%
same,Activity,[3],Non-toxic
same,LD50 at 24 h,[4],> 300 mg/kg
same,inhibition in vivo at 10 mg/kg,[5],61%
same,inhibition in vivo at 10 mg/kg,[6],49%
same,inhibition in vivo at 10 mg/kg,[7],41.2%
same,inhibition in vivo at 10 mg/kg,[8],41%
same,inhibition in vivo at 10 mg/kg,[9],56%
Cc1c(C(N)=O)sc2nc(N/N=C/c3ccc(Br)cc3)n(Cc3ccccc3)c(=O)c12,inhibition in vivo at 10 mg/kg,[2],34%
same,inhibition in vivo at 10 mg/kg,[5],39%
same,inhibition in vivo at 10 mg/kg,[6],44%
same,inhibition in vivo at 10 mg/kg,[7],34.4%
same,inhibition in vivo at 10 mg/kg,[8],39%
same,inhibition in vivo at 10 mg/kg,[9],69%
Cc1c(C(N)=O)sc2nc(NN)n(Cc3ccccc3)c(=O)c12,Activity,[1],10%
same,inhibition in vivo at 10 mg/kg,[2],43%
same,Activity,[3],Non-toxic
same,LD50 at 24 h,[4],> 300 mg/kg
same,inhibition in vivo at 10 mg/kg,[5],61%
same,inhibition in vivo at 10 mg/kg,[6],51%
same,inhibition in vivo at 10 mg/kg,[7],44.8%
same,inhibition in vivo at 10 mg/kg,[8],43%
same,inhibition in vivo at 10 mg/kg,[9],69%
Cc1c(C(N)=O)sc2c1c(=O)n(Cc1ccccc1)c1nnc(-c3ccccc3Cl)n21,inhibition in vivo at 10 mg/kg,[2],30%
same,inhibition in vivo at 10 mg/kg,[5],43%
same,inhibition in vivo at 10 mg/kg,[6],49%
same,inhibition in vivo at 10 mg/kg,[7],35.7%
same,inhibition in vivo at 10 mg/kg,[8],33%
same,inhibition in vivo at 10 mg/kg,[9],37%
Cc1c(C(N)=O)sc2c1c(=O)n(Cc1ccccc1)c1nncn21,inhibition in vivo at 10 mg/kg,[2],32%
same,inhibition in vivo at 10 mg/kg,[5],43%
same,inhibition in vivo at 10 mg/kg,[6],54%
same,inhibition in vivo at 10 mg/kg,[7],39.4%
same,inhibition in vivo at 10 mg/kg,[8],39%
same,inhibition in vivo at 10 mg/kg,[9],56%
Cc1c(C(N)=O)sc2nc(-n3nc(-c4ccc(Cl)cc4)cc3N)n(Cc3ccccc3)c(=O)c12,Activity,[1],Non-toxic
same,inhibition in vivo at 10 mg/kg,[2],30%
same,Activity,[3],Non-toxic
same,LD50 at 24 h,[4],> 300 mg/kg
same,inhibition in vivo at 10 mg/kg,[5],52%
same,inhibition in vivo at 10 mg/kg,[6],46%
same,inhibition in vivo at 10 mg/kg,[7],40.3%
same,inhibition in vivo at 10 mg/kg,[8],35%
same,inhibition in vivo at 10 mg/kg,[9],56%
COc1ccc2c(c1)c(CC(=O)O)c(C)n2C(=O)c1ccc(Cl)cc1 [INDOMETHACIN],Activity,[1],100%
CC1=NN(c2nc3sc(C(N)=O)c(C)c3c(=O)n2Cc2ccccc2)C(=O)C1,Activity,[1],Non-toxic
same,inhibition in vivo at 10 mg/kg,[2],34%
same,Activity,[3],Non-toxic
same,LD50 at 24 h,[4],> 300 mg/kg
same,inhibition in vivo at 10 mg/kg,[5],48%
same,inhibition in vivo at 10 mg/kg,[6],46%
same,inhibition in vivo at 10 mg/kg,[7],38.9%
same,inhibition in vivo at 10 mg/kg,[8],39%
same,inhibition in vivo at 10 mg/kg,[9],37%
Cc1c(C(N)=O)sc2c1C(=O)N(Cc1ccccc1)C1=NN=C(c3ccc(Cl)cc3)CN12,inhibition in vivo at 10 mg/kg,[2],37%
same,inhibition in vivo at 10 mg/kg,[5],43%
same,inhibition in vivo at 10 mg/kg,[6],46%
same,inhibition in vivo at 10 mg/kg,[7],38.5%
same,inhibition in vivo at 10 mg/kg,[8],46%
same,inhibition in vivo at 10 mg/kg,[9],44%
O=C([O-])Cc1ccccc1Nc1c(Cl)cccc1Cl.[Na+] [DICLOFENAC SODIUM],Activity,[1],Non-toxic
same,inhibition in vivo at 10 mg/kg,[9],63%
CC(=O)N1N=C2N(Cc3ccccc3)C(=O)c3c(sc(C(N)=O)c3C)N2C1c1ccc(Br)cc1 (centres undefined),inhibition in vivo at 10 mg/kg,[2],30%
same,inhibition in vivo at 10 mg/kg,[5],30%
same,inhibition in vivo at 10 mg/kg,[6],36%
same,inhibition in vivo at 10 mg/kg,[7],39.8%
same,inhibition in vivo at 10 mg/kg,[8],33%
same,inhibition in vivo at 10 mg/kg,[10],31%
CCOC(=O)Cc1nnc2n(Cc3ccccc3)c(=O)c3c(C)c(C(N)=O)sc3n12,inhibition in vivo at 10 mg/kg,[2],37%
same,inhibition in vivo at 10 mg/kg,[7],39.8%
same,inhibition in vivo at 10 mg/kg,[8],46%
CSc1nc2sc(C(N)=O)c(C)c2c(=O)n1Cc1ccccc1,inhibition in vivo at 10 mg/kg,[11],21%
same,inhibition in vivo at 10 mg/kg,[5],43%
same,inhibition in vivo at 10 mg/kg,[6],38%
same,inhibition in vivo at 10 mg/kg,[7],11.3%
same,inhibition in vivo at 10 mg/kg,[8],17%
same,inhibition in vivo at 10 mg/kg,[9],44%
Cc1c(C(N)=O)sc2nc(S)n(Cc3ccccc3)c(=O)c12,inhibition in vivo at 10 mg/kg,[2],5%
same,inhibition in vivo at 10 mg/kg,[5],0%
same,inhibition in vivo at 10 mg/kg,[6],5%
same,inhibition in vivo at 10 mg/kg,[7],4.07%
same,inhibition in vivo at 10 mg/kg,[8],4%
same,inhibition in vivo at 10 mg/kg,[9],25%
Cc1c(C(N)=O)sc2c1c(=O)n(Cc1ccccc1)c1n[nH]c(=S)n21,Activity,[1],10%
same,inhibition in vivo at 10 mg/kg,[2],34%
same,Activity,[3],Non-toxic
same,LD50 at 24 h,[4],> 300 mg/kg
same,inhibition in vivo at 10 mg/kg,[5],56%
same,inhibition in vivo at 10 mg/kg,[6],51%
same,inhibition in vivo at 10 mg/kg,[7],23.1%
same,inhibition in vivo at 10 mg/kg,[8],41%
same,inhibition in vivo at 10 mg/kg,[9],50%
